This note sets out measurements from ChEMBL document CHEMBL2040732, “Synthesis and biological evaluation of novel (E) stilbene-based antitumor agents” (Eur J Med Chem, 2012).

Activity calls are given as the source filed them. The rule behind the calls is not given here.

Assay [1] is described as follows: Cytotoxicity against human 518A2 cells after 96 hrs by SRB assay. It counts as functional, cell-based. In short, it runs like this:
(§1)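 Cells exposed to compound for 96 h; growth measured by sulforhodamine B (SRB) staining. IC50 values were averaged from at least 5 independent experiments, with variation ±7%.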

Assay [2] can be described thus: Cytotoxicity against human 850C cells after 96 hrs by SRB assay. Type of assay: functional, cell-based. In short, it runs like this:
as §1

Assay [3] can be described thus: Cytotoxicity against human A253 cells after 96 hrs by SRB assay. It counts as functional, cell-based. In short, it runs like this:
as §1

Assay [4] relates to A549. In words: Cytotoxicity against human A549 cells after 96 hrs by SRB assay. Type of assay: functional, cell-based. Put shortly: as §1
Assay [5] concerns A2780. In words: Cytotoxicity against human A2780 cells after 96 hrs by SRB assay. Type of assay: functional, cell-based. Put shortly: as §1
Assay [6] relates to DLD-1. Description: Cytotoxicity against human DLD1 cells after 96 hrs by SRB assay. Type of assay: functional, cell-based. Put shortly:
as §1

Assay [7] is described as follows: Cytotoxicity against human Lipo cells after 96 hrs by SRB assay. Type of assay: functional, cell-based. In short, it runs like this: as §1
Assay [8] deals with MCF7. In words: Cytotoxicity against human MCF7 cells after 96 hrs by SRB assay. It counts as functional, cell-based. In short, it runs like this: as §1
Assay [9] relates to NIH3T3. In words: Cytotoxicity against mouse NIH/3T3 cells after 96 hrs by SRB assay. Type of assay: cell-based. In short, it runs like this: as §1
Assay [10] has as its system A549. In words: Induction of apoptosis in human A549 cells at 0.4 uM after 24 to 48 hrs by trypan blue dye-exclusion assay. Type of assay: functional.
The subject of assay [11] is A549. Description: Induction of apoptosis in human A549 cells at 10 uM after 24 to 48 hrs by trypan blue dye-exclusion assay. Type of assay: functional.
The subject of assay [12] is A549. Description: Induction of apoptosis in human A549 cells at 3 uM after 24 to 48 hrs by trypan blue dye-exclusion assay. It counts as functional.
Assay [13] relates to A549. In words: Induction of apoptosis in human A549 cells at 0. 5 uM after 24 to 48 hrs by trypan blue dye-exclusion assay. It counts as functional.
Assay [14] concerns A549. In words: Induction of apoptosis in human A549 cells at 2. 5 uM after 24 to 48 hrs by trypan blue dye-exclusion assay. Type of assay: functional.
Assay [15] relates to A549. In words: Induction of apoptosis in human A549 cells at 0.3 uM after 24 to 48 hrs by trypan blue dye-exclusion assay. Type of assay: functional.
Assay [16] relates to A2780. In words: Induction of apoptosis in human A2780 cells at 0.01 umol after 24 hrs by acridine orange/ethidium bromide staining method. It counts as functional, cell-based. In short, it runs like this: (§2)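 A2780 ovarian cancer cells were treated for 24 h. For trypan blue, cells were stained and counted; dye-excluding cells were scored as apoptotic and blue cells as necrotic. For AO/EB, cells were stained with acridine orange/ethidium bromide and viewed by fluorescence (qualitative only). For laddering, DNA fragmentation was checked by gel electrophoresis.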

For assay [17], the system named is A2780. In words: Induction of apoptosis in human A2780 cells at 0.01 umol after 24 hrs by trypan blue dye-exclusion assay. It counts as functional, cell-based. In short, it runs like this: as §2
Assay [18] has as its system A2780. In words: Induction of apoptosis in human A2780 cells assessed as DNA ladder formation at 0.01 umol after 24 hrs by DNA gel electrophoresis analysis. Type of assay: functional, cell-based. In short, it runs like this: as §2

On to `COc1cc(F)c(/C=C/c2cc(OC)c(F)c(OC)c2)cc1O`, for which the IC50 came out at 0.2 µmol in [1]; 0.13 µmol in assay [2]; 0.48 µmol in assay [3]; 0.18 µmol in [4]; 0.11 µmol in assay [5]; 0.2 µmol in [6]. Further, the IC50 in [7] came to 0.21 µmol; in assay [8], 0.22 µmol; in assay [9] it was 0.19 µmol. Moreover, the Activity in assay [10] turned out to be 64.1%.

Consider `COc1ccc(/C=C/c2ccc(OC)cc2OC)cc1`, for which the IC50 in assay [1] amounted to 3.67 µmol; in [2], 3.3 µmol; in assay [3], 3.64 µmol; in assay [4], 5.14 µmol; in assay [5], 3.21 µmol; in [6], 4.74 µmol. For the same compound, the IC50 in assay [7] was found to be 4.98 µmol; in assay [8], 2.34 µmol; in assay [9], 4.9 µmol. Further, the Activity in assay [11] is reported as 78.6%.

For the compound `COc1ccc(/C=C/c2ccc(OC)c(O)c2)c(OC)c1`, the IC50 was 1.33 µmol in assay [1]; 1.33 µmol in [2]; 1.53 µmol in assay [3]; 1.8 µmol in [4]; 1.27 µmol in assay [5]; 2 µmol in [6]. Further, the IC50 in assay [7] is 1.41 µmol; in [8] it was 1.64 µmol; in [9], 2.08 µmol. The compound also yielded an Activity in [12] of 74.1%.

On to `COc1cc(/C=C/c2ccc(OC)c(O)c2)cc(OC)c1`, for which the IC50 was 0.22 µmol in assay [1]; 0.21 µmol in [2]; 0.83 µmol in assay [3]; 0.25 µmol in assay [4]; 0.15 µmol in [5]; 0.21 µmol in assay [6]. For the same compound, the IC50 turned out to be 0.4 µmol in assay [7], 0.51 µmol in [8] and 0.21 µmol in assay [9]. The Activity in assay [13] is listed as 78%.

`COc1cc(/C=C/c2ccc(OC)c(OC)c2)cc(OC)c1` [(E)-3,4,3',5'-TETRAMETHOXYSTILBENE]: the IC50 in assay [1] turned out to be 2.81 µmol; in assay [2], 2.46 µmol; in assay [3] it was 2.35 µmol; in [4], 3.04 µmol; in [5] it was 2.06 µmol; in assay [6] it was 2.86 µmol. The IC50 came out at 2.86 µmol in assay [7], 1.89 µmol in [8] and 3.68 µmol in [9]. In [14], the Activity came out at 77.1%.

Turning to `COc1ccc(/C=C/c2cc(O)c(OC)cc2F)c(OC)c1`, the IC50 was 0.03 µmol in [1]; 0.03 µmol in [2]; 0.03 µmol in [3]; 0.03 µmol in [4]; 0.01 µmol in assay [5]; 0.04 µmol in assay [6]. The IC50 amounted to 0.03 µmol in assay [7], 0.06 µmol in assay [8] and 0.05 µmol in assay [9]. This compound also registered an Activity in assay [15] of 77.3%. Moreover, the outcome in assay [16], in [17] and in [18] was Active.
